Data published in paper PMC9366314 (Acta Pharmaceutica Sinica. B, 2022).

Legend:
Format in all cases: cell-based
Gαq/11 = assay: IP1 accumulation assay; conditions: CHO-M1 cells, mean ± SEM (n = 3)
[1] = tested on: MP41 cells (GNA11 Q209L mutation); assay: Cell proliferation inhibition assay; conditions: MP41, 72 h, read-out: Antiproliferation (IC50, μmol/L) MP41
Summary of the method: (§1)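 Uveal melanoma cells were grown in RPMI-1640 with 10% FBS at 37 °C, 5% CO2. They were resuspended at 3 × 10^3 cells/mL, seeded and left overnight. Cells were exposed to a concentration series of test compound for 72 h. CCK-8 was added for 2–4 h and absorbance read at 450 nm. IC50 values were fitted from the curves and reported as mean ± SEM, n = 3.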

[2] = tested on: 92.1 cells (GNAQ Q209L mutation); assay: Cell proliferation inhibition assay; conditions: 72 h, read-out: Antiproliferation (IC50, μmol/L) 92.1
Summary of the method: as §1

Structure (SMILES)	IP1 inhibition at 10 μmol/L (Gαq/11)	IC50 [1]	IC50 [2]
CC[C@H](C)[C@H](N)C(=O)N1CCn2cc(-c3ccccn3)nc2[C@@H]1CC1CCCCC1 [GQ220]	20.8 ± 1.1%	> 40 µmol/L	> 40 µmol/L
CC[C@H](C)[C@H](N)C(=O)N1CCn2cc(-c3cccnc3)nc2[C@@H]1CC1CCCCC1 [GQ221]	20.0 ± 0.6%	> 40 µmol/L	> 40 µmol/L
CC[C@H](C)[C@H](N)C(=O)N1CCn2cc(-c3ccncc3)nc2[C@@H]1CC1CCCCC1 [GQ222]	27.0 ± 5.2%	> 40 µmol/L	> 40 µmol/L
CC[C@H](C)[C@H](N)C(=O)N1CCn2cc(-c3ccco3)nc2[C@@H]1CC1CCCCC1 [GQ223]	16.6 ± 1.2%	> 40 µmol/L	> 40 µmol/L
CC[C@H](C)[C@H](N)C(=O)N1CCn2cc(-c3ccoc3)nc2[C@@H]1CC1CCCCC1 [GQ224]	31.5 ± 6.0%	> 40 µmol/L	> 40 µmol/L
CC[C@H](C)[C@H](N)C(=O)N1CCn2cc(-c3cccs3)nc2[C@@H]1CC1CCCCC1 [GQ225]	28.7 ± 1.6%	25.3 ± 0.9 µmol/L	18.8 ± 1.7 µmol/L
CC[C@H](C)[C@H](N)C(=O)N1CCn2cc(-c3nccs3)nc2[C@@H]1CC1CCCCC1 [GQ226]	29.5 ± 3.0%	> 40 µmol/L	> 40 µmol/L
CC[C@H](C)[C@H](N)C(=O)N1CCn2cc(C3CCCCC3)nc2[C@@H]1CC1CCCCC1 [GQ227]	18.4 ± 0.9%	21.2 ± 0.5 µmol/L	21.6 ± 0.6 µmol/L
CC[C@H](C)[C@H](N)C(=O)N1CCn2cc(C3=CCCCC3)nc2[C@@H]1CC1CCCCC1 [GQ228]	24.8 ± 1.5%	11 ± 0.1 µmol/L	19 ± 0.6 µmol/L
CC[C@H](C)[C@H](N)C(=O)N1CCn2cc(C3CCCC3)nc2[C@@H]1CC1CCCCC1 [GQ229]	15.8 ± 1.8%	> 40 µmol/L	> 40 µmol/L
CC[C@H](C)[C@H](N)C(=O)N1CCn2cc(C3CCNCC3)nc2[C@@H]1CC1CCCCC1 [GQ230]	13.7 ± 0.6%	> 40 µmol/L	> 40 µmol/L
CC[C@H](C)[C@H](N)C(=O)N1CCn2cc(C3CCOCC3)nc2[C@@H]1CC1CCCCC1 [GQ231]	20.6 ± 2.1%	> 40 µmol/L	> 40 µmol/L
CC[C@H](C)[C@H](N)C(=O)N1CCn2cc(C3CCC(C)(C)CC3)nc2[C@@H]1CC1CCCCC1 [GQ232]	10.9 ± 0.7%	19.8 ± 0.1 µmol/L	16.1 ± 1 µmol/L
CC[C@H](C)[C@H](N)C(=O)N1CCn2cc(C3CCC(F)(F)CC3)nc2[C@@H]1CC1CCCCC1 [GQ233]	22.2 ± 1.9%	> 40 µmol/L	> 40 µmol/L
CC[C@H](C)[C@H](N)C(=O)N1CCn2cc(C(C)C)nc2[C@@H]1CC1CCCCC1 [GQ234]	10.8 ± 1.4%	> 40 µmol/L	> 40 µmol/L
CCc1cn2c(n1)[C@H](CC1CCCCC1)N(C(=O)[C@@H](N)[C@@H](C)CC)CC2 [GQ235]	22.3 ± 1.3%	> 40 µmol/L	> 40 µmol/L
CC[C@H](C)[C@H](N)CN1CCn2cc(-c3ccccc3)nc2[C@@H]1CC1CCCCC1 [GQ236]	48.4 ± 2.4%	10.1 ± 0.2 µmol/L	9.3 ± 0.5 µmol/L
CC(C)C[C@H](N)CN1CCn2cc(-c3ccccc3)nc2[C@@H]1CC1CCCCC1 [GQ237]	43.0 ± 3.3%	4 ± 1.3 µmol/L	5.8 ± 0.1 µmol/L
CC(C)[C@H](N)CN1CCn2cc(-c3ccccc3)nc2[C@@H]1CC1CCCCC1 [GQ238]	34.4 ± 1.7%	6.2 ± 0.7 µmol/L	7.3 ± 0.7 µmol/L
C[C@H](N)CN1CCn2cc(-c3ccccc3)nc2[C@@H]1CC1CCCCC1 [GQ239]	50.2 ± 5.2%	6 ± 0.6 µmol/L	11.6 ± 0.6 µmol/L
NCCN1CCn2cc(-c3ccccc3)nc2[C@@H]1CC1CCCCC1 [GQ240]	22.5 ± 4.2%	7.4 ± 0.3 µmol/L	9.6 ± 0.6 µmol/L
CC[C@H](N)CN1CCn2cc(-c3ccccc3)nc2[C@@H]1CC1CCCCC1 [GQ241]	31.3 ± 9.0%	5.9 ± 0.5 µmol/L	6.6 ± 0.2 µmol/L
CCC[C@H](N)CN1CCn2cc(-c3ccccc3)nc2[C@@H]1CC1CCCCC1 [GQ242]	41.0 ± 6.0%	5 ± 0.1 µmol/L	4.7 ± 0.4 µmol/L

Structure (SMILES)	IP1 inhibition at 10 μmol/L (Gαq/11)	IC50 [1]	IC50 [2]
CC(C)(C)[C@H](N)CN1CCn2cc(-c3ccccc3)nc2[C@@H]1CC1CCCCC1 [GQ243]	41.6 ± 5.8%	5.7 ± 0.7 µmol/L	9.6 ± 0.7 µmol/L
N[C@@H](CC1CCCCC1)CN1CCn2cc(-c3ccccc3)nc2[C@@H]1CC1CCCCC1 [GQ244]	45.8 ± 10.5%	5.6 ± 0.3 µmol/L	9 ± 1.3 µmol/L
N[C@H](CN1CCn2cc(-c3ccccc3)nc2[C@@H]1CC1CCCCC1)C1CCCCC1 [GQ245]	46.8 ± 8.6%	5 ± 0.3 µmol/L	5.7 ± 0.1 µmol/L
N[C@H](CS)CN1CCn2cc(-c3ccccc3)nc2[C@@H]1CC1CCCCC1 [GQ246]	40.4 ± 7.0%	14.9 ± 0.8 µmol/L	15.8 ± 1 µmol/L
CSCC[C@H](N)CN1CCn2cc(-c3ccccc3)nc2[C@@H]1CC1CCCCC1 [GQ247]	44.5 ± 3.4%	5.6 ± 0.2 µmol/L	6 ± 0.3 µmol/L
N[C@H](CO)CN1CCn2cc(-c3ccccc3)nc2[C@@H]1CC1CCCCC1 [GQ248]	49.7 ± 9.5%	7.9 ± 0.7 µmol/L	10.9 ± 0.5 µmol/L
C[C@H](O)[C@H](N)CN1CCn2cc(-c3ccccc3)nc2[C@@H]1CC1CCCCC1 [GQ249]	44.1 ± 3.0%	5.8 ± 0.6 µmol/L	11.4 ± 0.3 µmol/L
N[C@@H](CCO)CN1CCn2cc(-c3ccccc3)nc2[C@@H]1CC1CCCCC1 [GQ250]	41.8 ± 2.7%	6.9 ± 1 µmol/L	10.4 ± 0.2 µmol/L
N[C@@H](CCCO)CN1CCn2cc(-c3ccccc3)nc2[C@@H]1CC1CCCCC1 [GQ251]	51.2 ± 4.9%	7.4 ± 0.8 µmol/L	12.6 ± 0.7 µmol/L
NCC[C@H](N)CN1CCn2cc(-c3ccccc3)nc2[C@@H]1CC1CCCCC1 [GQ252]	35.9 ± 7.3%	5.2 ± 0.7 µmol/L	3.5 ± 0.3 µmol/L
NCCC[C@H](N)CN1CCn2cc(-c3ccccc3)nc2[C@@H]1CC1CCCCC1 [GQ253]	32.4 ± 1.0%	9.2 ± 0.6 µmol/L	9.7 ± 0.4 µmol/L
NCCCC[C@H](N)CN1CCn2cc(-c3ccccc3)nc2[C@@H]1CC1CCCCC1 [GQ254]	44.2 ± 0.3%	8 ± 0.6 µmol/L	11.2 ± 0.7 µmol/L
N=C(N)NCCC[C@H](N)CN1CCn2cc(-c3ccccc3)nc2[C@@H]1CC1CCCCC1 [GQ255]	27.7 ± 6.7%	> 40 µmol/L	> 40 µmol/L
N[C@@H](Cc1ccc(O)cc1)CN1CCn2cc(-c3ccccc3)nc2[C@@H]1CC1CCCCC1 [GQ256]	47.6 ± 5.0%	9 ± 1.2 µmol/L	8.7 ± 0.7 µmol/L
N[C@@H](Cc1c[nH]c2ccccc12)CN1CCn2cc(-c3ccccc3)nc2[C@@H]1CC1CCCCC1 [GQ257]	33.2 ± 1.3%	6 ± 0.3 µmol/L	9.6 ± 0.5 µmol/L
N[C@@H](Cc1ccccc1)CN1CCn2cc(-c3ccccc3)nc2[C@@H]1CC1CCCCC1 [GQ258]	48.3 ± 6.5%	7.9 ± 1.5 µmol/L	11.6 ± 1.4 µmol/L
N[C@@H](Cc1c[nH]cn1)CN1CCn2cc(-c3ccccc3)nc2[C@@H]1CC1CCCCC1 [GQ259]	36.3 ± 0.9%	5.8 ± 0.6 µmol/L	10.7 ± 0.8 µmol/L
c1ccc(-c2cn3c(n2)[C@H](CC2CCCCC2)N(C[C@@H]2CCCN2)CC3)cc1 [GQ260]	53.4 ± 7.0%	6.7 ± 0.6 µmol/L	11.6 ± 1.2 µmol/L
c1ccc(-c2cn3c(n2)[C@H](CC2CCCCC2)N(C[C@@H]2CCCCN2)CC3)cc1 [GQ261]	27.0 ± 5.1%	6.2 ± 0.8 µmol/L	11 ± 0.5 µmol/L
CC(C)[C@H]1c2nc(-c3ccccc3)cn2CCN1C[C@@H]1CCCN1C [GQ264]	5.9 ± 1.1%	> 40 µmol/L	> 40 µmol/L
CC(C)[C@@H]1c2nc(-c3ccccc3)cn2CCN1C[C@@H]1CCCN1C [GQ265]	13.5 ± 0.5%	> 40 µmol/L	> 40 µmol/L
CC(C)C[C@@H]1c2nc(-c3ccccc3)cn2CCN1C[C@@H]1CCCN1C [GQ266]	17.5 ± 1.1%	> 40 µmol/L	> 40 µmol/L
CN1CCC[C@H]1CN1CCn2cc(-c3ccccc3)nc2[C@@H]1C1CCCCC1 [GQ267]	8.9 ± 0.8%	> 40 µmol/L	> 40 µmol/L
